Experimental findings from ChEMBL document CHEMBL1121809, “Cyclic guanidines. 14. Imidazo[1,2-a]thienopyrimidin-2-one derivatives as blood platelet aggregation inhibitors” (J Med Chem, 1981) are described below.

SMILES strings stand for the structures. A value given as a limit tells only on which side of the number the result lay.

Holding throughout (format): functional
The species entered for assay [1] is Rattus norvegicus. In words: In vitro inhibition of ADP-induced blood platelet aggregation. An outline of the steps: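 Rat carotid citrated blood was spun at 230g for 7 min to give PRP, adjusted with PPP to about 5 × 10⁵ platelets/μL. Compound in saline or MeOH was added before 10 μM ADP in Tris-HCl/NaCl pH 7.4 with CaCl₂. Aggregation was read at 30 °C, 1100 rpm, as maximal ΔA. EC50 is the concentration giving 50% inhibition.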

Assay [2] is filed under the species Rattus norvegicus. As to the kind of experiment: In vitro inhibition of collagen-induced blood platelet aggregation. An outline of the steps: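 Rat PRP (about 5 × 10⁵ platelets/μL) was preincubated with compound added in saline or MeOH. Aggregation was started with bovine tendon collagen suspension in Tris buffer (absorbance 0.270 at 420 nm; lag 2–3 min). Read at 30 °C, 1100 rpm, as initial maximal rate ΔA/min. EC50 is the concentration giving 50% inhibition.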

For assay [3], the system named is Rattus norvegicus. As to the kind of experiment: Ex vivo inhibition of collagen-induced blood platelet aggregation in rat was measured 2 hr after oral administration of 50 mg/kg. Details: scale not given here. The gist of the method: (§1)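 Overnight-fasted rats were dosed orally at (50 mg/10 mL)/kg in 0.5% Tween 80; controls got vehicle at 10 mL/kg. PRP was made from carotid citrated blood 2 h later under pentobarbital. Collagen suspension (absorbance 0.270 at 420 nm) drove aggregation at 30 °C, 1100 rpm. Read-out was the initial maximal rate of absorbance fall (ΔA/min). Inhibition percent is versus controls; 5–7 rats, mean ± SD.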

Assay [4] deals with Rattus norvegicus. In words: Ex vivo inhibition of collagen-induced blood platelet aggregation in rat was measured 2 hr after administration of vehical alone. An outline of the steps: as §1

Turning to `Cc1cc2c(s1)CN1CC(=O)NC1=N2.Cl`, the EC50 in the assay listed under Rattus norvegicus [1] was found to be 250 µM; in the assay listed under Rattus norvegicus [2], 12 µM. The Delta A/min with Rattus norvegicus [3] is 0.217 ΔA/min; with Rattus norvegicus [4] it was 0.228.
For `Cl.O=C1CN2Cc3c(sc4c3CCC(O)C4)N=C2N1` (centres undefined), in that order: 2 µM, 0.1 µM, 2000 and 0.117.
Consider `Cc1sc2c(c1C)CN1C(=N2)NC(=O)C1C.Cl` (centres undefined), for which the EC50 in the assay filed under Rattus norvegicus [1] was 20 µM; in the assay filed under Rattus norvegicus [2], 0.13 µM. The Delta A/min is 0.076 ΔA/min in the assay on Rattus norvegicus [3] and 0.183 in the assay with Rattus norvegicus [4].
For the compound `O=C1CN2Cc3cscc3N=C2N1`, the EC50 in the assay listed under Rattus norvegicus [1] was more than 250 µM; in the assay filed under Rattus norvegicus [2], 90 µM.
As to `Cl.O=C1CN2Cc3c(sc4ccccc34)N=C2N1`, the EC50 in the assay filed under Rattus norvegicus [1] worked out at 5.3 µM; in the assay filed under Rattus norvegicus [2] it was 0.15 µM. The figures for the Delta A/min with Rattus norvegicus [3] and in the assay with Rattus norvegicus [4] were 0.092 ΔA/min and 0.183, respectively.
As for `O=C1CN2Cc3ccsc3N=C2N1`, the EC50 in the assay listed under Rattus norvegicus [1] and in the assay filed under Rattus norvegicus [2] was more than 250 µM each time.
For the compound `CC1CCc2c(sc3c2CN2CC(=O)NC2=N3)C1.Cl` (centres undefined), the EC50 in the assay filed under Rattus norvegicus [1] was found to be 2 µM; in the assay filed under Rattus norvegicus [2], 0.62 µM. For the same compound, the “Delta A/min” value in the assay on Rattus norvegicus [3] came out at 0; with Rattus norvegicus [4], 0.178.
On to `Cl.O=C1CN2Cc3sccc3N=C2N1`, for which the EC50 is more than 250 µM in the assay filed under Rattus norvegicus [1] and 10 µM in the assay filed under Rattus norvegicus [2]. Moreover, the results for the Delta A/min in the assay with Rattus norvegicus [3] and in the assay with Rattus norvegicus [4] were 0.256 ΔA/min and 0.308, respectively.
`Cc1cc2c(s1)N=C1NC(=O)C(C)N1C2` (centres undefined): the EC50 in the assay listed under Rattus norvegicus [1] stood at 230 µM; in the assay filed under Rattus norvegicus [2], 10 µM.
Take `Cl.O=C1CN2Cc3c(sc4c3CCC(OCc3ccccc3)C4)N=C2N1` (centres undefined): the EC50 in the assay listed under Rattus norvegicus [1] worked out at 4.2 µM; in the assay filed under Rattus norvegicus [2], 2.2 µM. Also, the “Delta A/min” value in the assay with Rattus norvegicus [3] turned out to be 42000; in the assay on Rattus norvegicus [4] it was 0.117.
On the same counts, the results for `Cl.O=C1CN2Cc3c(sc4c3SCCC4)NC2=N1` are 1.2 µM, 0.16 µM, 0.125 ΔA/min and 0.171.
In the case of `CN1C(=O)CN2Cc3c(sc4c3CCCC4)N=C21`, the EC50 in the assay listed under Rattus norvegicus [1] and in the assay listed under Rattus norvegicus [2] was more than 250 µM in each case.
On to `CC1CCc2c(sc3c2CN2C(=N3)NC(=O)C2C)C1.Cl` (centres undefined), for which the values for the EC50 in the assay listed under Rattus norvegicus [1] and in the assay filed under Rattus norvegicus [2] were 32 µM and 0.2 µM, respectively. Further, the “Delta A/min” value in the assay on Rattus norvegicus [3] was 152000; in the assay with Rattus norvegicus [4], 0.207.
`O=C1CN2Cc3c(sc4c3CCCC4Cc3ccccc3)N=C2N1` (centres undefined): the results for the EC50 in the assay listed under Rattus norvegicus [1] and in the assay listed under Rattus norvegicus [2] were 160 µM and 4 µM, respectively.
Consider `Cl.O=C1CN2Cc3c(sc4c3CCc3ccccc3-4)N=C2N1`, for which the EC50 in the assay listed under Rattus norvegicus [1] was 19 µM; in the assay filed under Rattus norvegicus [2], 0.9 µM. Besides, the values for the Delta A/min with Rattus norvegicus [3] and in the assay with Rattus norvegicus [4] were 0.191 ΔA/min and 0.207, respectively.
For `Cl.O=C1CN2Cc3c(sc4c3CCOC4)N=C2N1`, in that order: 1.3 µM, 0.2 µM, 113000 and 0.171.
On the same counts, the results for `Cl.Cl.O=C1CN2Cc3c(sc4c3CCN(Cc3ccccc3)C4)N=C2N1` are 13.5 µM, 29 µM, 121000 and 0.186.
With `O=C1CN2Cc3c(sc4c3COc3ccccc3-4)N=C2N1`, the EC50 in the assay listed under Rattus norvegicus [1] was 34 µM; in the assay filed under Rattus norvegicus [2], 1.6 µM.
Regarding `Cl.O=C1CN2Cc3c(sc4c3CCSC4)N=C2N1`, the EC50 turned out to be 2 µM in the assay listed under Rattus norvegicus [1] and 0.54 µM in the assay listed under Rattus norvegicus [2]. Further, the results for the “Delta A/min” value with Rattus norvegicus [3] and in the assay on Rattus norvegicus [4] were 0 and 0.178, respectively.
With `Cc1sc2c(c1Cl)CN1C(=N2)NC(=O)C1C` (centres undefined), the EC50 in the assay filed under Rattus norvegicus [1] was 150 µM; in the assay listed under Rattus norvegicus [2], 0.9 µM.
Take `CC(C)(C)C1CCc2c(sc3c2CN2CC(=O)NC2=N3)C1.Cl` (centres undefined): the results for the EC50 in the assay filed under Rattus norvegicus [1] and in the assay filed under Rattus norvegicus [2] were 27 µM and 0.25 µM, respectively. Further, the figures for the “Delta A/min” value in the assay on Rattus norvegicus [3] and in the assay on Rattus norvegicus [4] were 4000 and 0.117, respectively.
Turning to `CCCCC1C(=O)NC2=Nc3sc4c(c3CN21)CCCC4` (centres undefined), the EC50 in the assay listed under Rattus norvegicus [1] and in the assay filed under Rattus norvegicus [2] was more than 250 µM throughout.
Turning to `CCC1C(=O)NC2=Nc3sc4c(c3CN21)CCCC4` (centres undefined), the figures for the EC50 in the assay filed under Rattus norvegicus [1] and in the assay listed under Rattus norvegicus [2] were more than 250 µM and 60 µM, respectively.
